Experimental data taken from ChEMBL document CHEMBL3872205, “Design, synthesis and evaluation of novel potent angiotensin II receptor 1 antagonists” (Eur J Med Chem, 2016).

Columns and labels:
[1] = AUC (0 to infinity) in Wistar rat spleen at 15 mg/kg, po by HPLC analysis; assay type: ADME, organism-based; set-up: dose 15 mg/kg, route oral, time infinity
Summary of the method: (§1)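 Wistar rats (180 ± 20 g) were dosed orally at 10, 15 or 30 mg/kg. Heart, liver, spleen, lung, kidney and brain were collected at 0–72 h (n = 6 per point). Tissue was rinsed, blotted and homogenized in saline (0.25 g/1 mL), then spun at 10,000 × g. Supernatant was methanol-extracted, dried under nitrogen at 50 °C, reconstituted in methanol and run on C18 HPLC (acetonitrile 60%/water 40%, 1.0 mL/min).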

[2] = MRT (0 to 72 hrs) in Wistar rat liver at 15 mg/kg, po by HPLC analysis; assay type: ADME, organism-based
Summary of the method: (§2)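 Male Wistar rats (180 ± 20 g) received a single oral dose of 10, 15 or 30 mg/kg. Tissues were collected at 0, 0.5, 1, 2, 4, 6, 8, 12, 24, 48 and 72 h (n = 6 per point). Samples of 0.25 g were rinsed, then homogenized in saline (0.25 g/1 mL) and centrifuged at 10,000 × g. Supernatant was methanol-extracted, dried under nitrogen at 50 °C and reconstituted in methanol. Analysis was by C18 HPLC (acetonitrile 60% / water 40%, 1.0 mL/min).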

[3] = MRT (0 to infinity) in Wistar rat liver at 10 mg/kg, po by HPLC analysis; assay type: ADME, organism-based; summary of the method: as §2
[4] = Tmax in Wistar rat spleen at 15 mg/kg, po by HPLC analysis; assay type: ADME, organism-based
[5] = Tmax in Wistar rat plasma at 10 mg/kg, po by HPLC analysis; assay type: ADME, organism-based
Summary of the method: (§3)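 Male Wistar rats (180 ± 20 g), 6 per dose group, each given a single oral dose. Blood was drawn by retro-orbital puncture into heparin at predose and at 0.5, 1, 2, 4, 6, 8, 12, 24, 48 and 72 h, then spun at 4000 × g and 4 °C. Plasma with internal standard was acetonitrile-precipitated, filtered and run on reverse-phase C18 HPLC (0.02 mol/L KH2PO4 55% / acetonitrile 45%, 1.0 mL/min). Calibration standards were 0.1–10 µg/mL, fitted by peak-height ratio with 1/conc² weighting.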

[6] = AUC (0 to 72 hrs) in Wistar rat liver at 10 mg/kg, po by HPLC analysis; assay type: ADME, organism-based; set-up: time < 72 hr, dose 10 mg/kg, route oral; summary of the method: as §1
[7] = Tmax in Wistar rat plasma at 30 mg/kg, po by HPLC analysis; assay type: ADME, organism-based; summary of the method: as §3
[8] = AUC (0 to infinity) in Wistar rat spleen at 10 mg/kg, po by HPLC analysis; assay type: ADME, organism-based; set-up: dose 10 mg/kg, time infinity, route oral; summary of the method: as §1
[9] = Cmax in Wistar rat spleen at 10 mg/kg, po by HPLC analysis; assay type: ADME, organism-based; set-up: dose 10 mg/kg, route oral
Summary of the method: (§4)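 Tissue distribution in male Wistar rats given oral 10, 15 or 30 mg/kg; heart, liver, spleen, lung, kidney and brain collected predose and 0.5–72 h post-dose (n = 6 per time). Tissue rinsed in saline, homogenised 0.25 g/1 mL saline, methanol extraction, dried under nitrogen, reconstituted in methanol. Analysis by reverse-phase C18 HPLC, acetonitrile/water 60:40, 1.0 mL/min, ambient temperature.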

[10] = Half life in Wistar rat spleen at 15 mg/kg, po by HPLC analysis; assay type: ADME, organism-based; summary of the method: as §4
[11] = Half life in Wistar rat plasma at 10 mg/kg, po by HPLC analysis; assay type: ADME, organism-based
[12] = MRT (0 to 72 hrs) in Wistar rat Heart at 15 mg/kg, po by HPLC analysis; assay type: ADME, organism-based; summary of the method: as §4
[13] = AUC (0 to infinity) in Wistar rat Heart at 10 mg/kg, po by HPLC analysis; assay type: ADME, organism-based; set-up: dose 10 mg/kg, time infinity, route oral; summary of the method: as §1
[14] = Cmax in Wistar rat plasma at 10 mg/kg, po by HPLC analysis; assay type: ADME, organism-based; set-up: dose 10 mg/kg, route oral
[15] = AUC (0 to infinity) in Wistar rat Heart at 30 mg/kg, po by HPLC analysis; assay type: ADME, organism-based; set-up: dose 30 mg/kg, route oral, time infinity; summary of the method: as §1
[16] = MRT (0 to 72 hrs) in Wistar rat liver at 30 mg/kg, po by HPLC analysis; assay type: ADME, organism-based; summary of the method: as §2
[17] = MRT (0 to infinity) in Wistar rat lung at 15 mg/kg, po by HPLC analysis; assay type: ADME, organism-based; summary of the method: as §2
[18] = Half life in Wistar rat spleen at 30 mg/kg, po by HPLC analysis; assay type: ADME, organism-based; summary of the method: as §4
[19] = MRT (0 to infinity) in Wistar rat spleen at 15 mg/kg, po by HPLC analysis; assay type: ADME, organism-based; summary of the method: as §2
Rattus norvegicus = assay: Antihypertensive activity in spontaneous hypertensive rat model assessed as reduction in mean blood pressure at 15 mg/kg, po after 4 hrs; assay type: functional
Summary of the method: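 Male SHRs (250 ± 20 g) were randomized, 6 per group. Compound was suspended in 0.5% sodium carboxymethyl cellulose and given orally; vehicle-only negative control. Mean blood pressure was calculated as (SBP − DBP)/3 + DBP from systolic and diastolic readings over the time course. Data are mean ± SD, with p < 0.05 taken as significant.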

[20] = Cmax in Wistar rat liver at 15 mg/kg, po by HPLC analysis; assay type: ADME, organism-based; set-up: dose 15 mg/kg, route oral; summary of the method: as §4
[21] = MRT (0 to infinity) in Wistar rat spleen at 30 mg/kg, po by HPLC analysis; assay type: ADME, organism-based; summary of the method: as §2
[22] = MRT (0 to infinity) in Wistar rat Heart at 10 mg/kg, po by HPLC analysis; assay type: ADME, organism-based; summary of the method: as §2
[23] = AUC (0 to infinity) in Wistar rat brain at 15 mg/kg, po by HPLC analysis; assay type: ADME, organism-based; set-up: dose 15 mg/kg, time infinity, route oral; summary of the method: as §1
[24] = Tmax in Wistar rat kidney at 10 mg/kg, po by HPLC analysis; assay type: ADME, organism-based; summary of the method: as §2
[25] = Half life in Wistar rat Heart at 30 mg/kg, po by HPLC analysis; assay type: ADME, organism-based; summary of the method: as §4
[26] = MRT (0 to infinity) in Wistar rat kidney at 15 mg/kg, po by HPLC analysis; assay type: ADME, organism-based; summary of the method: as §2
Mus musculus = assay: Toxicity in ICR mouse assessed as change in body weight at 1200 mg/kg, po after 2 weeks; assay type: organism-based; settings: in vivo, 336 h
[27] = Tmax in Wistar rat lung at 10 mg/kg, po by HPLC analysis; assay type: ADME, organism-based; summary of the method: as §2
[28] = AUC (0 to infinity) in Wistar rat kidney at 10 mg/kg, po by HPLC analysis; assay type: ADME, organism-based; set-up: dose 10 mg/kg, time infinity, route oral; summary of the method: as §1
[29] = MRT (0 to infinity) in Wistar rat plasma at 10 mg/kg, po by HPLC analysis; assay type: ADME, organism-based; summary of the method: as §3
[30] = AUC (0 to infinity) in Wistar rat lung at 10 mg/kg, po by HPLC analysis; assay type: ADME, organism-based; set-up: dose 10 mg/kg, time infinity, route oral; summary of the method: as §1
[31] = AUC (0 to 72 hrs) in Wistar rat kidney at 10 mg/kg, po by HPLC analysis; assay type: ADME, organism-based; set-up: dose 10 mg/kg, time < 72 hr, route oral; summary of the method: as §1
[32] = Tmax in Wistar rat plasma at 15 mg/kg, po by HPLC analysis; assay type: ADME, organism-based; summary of the method: as §3

## CCCCC1=NC2(CCCC2)C(=O)N1Cc1ccc2c(ccn2-c2ccccc2-c2nnn[nH]2)c1
[1]
  AUC(0-inf): 12000 ng·h/mL
[2]
  MRT last: 4.77 h
[3]
  MRT inf: 3.58 h
[4]
  Tmax: 1.5 h
[5]
  Tmax: 5.67 h
[6]
  AUC(0-t) at 72 h: 3070 ng·h/mL
[7]
  Tmax: 5 h
[8]
  AUC(0-inf): 11700 ng·h/mL
[9]
  Cmax: 348 ng/mL
[10]
  half-life: 7.57 h
[11]
  half-life: 9.93 h
[12]
  MRT last: 16.9 h
[13]
  AUC(0-inf): 962 ng·h/mL
[14]
  Cmax: 856 ng/mL
[15]
  AUC(0-inf): 8760 ng·h/mL
[16]
  MRT last: 6.3 h
[17]
  MRT inf: 3.64 h
[18]
  half-life: 13.4 h
[19]
  MRT inf: 13.1 h
Rattus norvegicus
  Activity: 40.62 mmHg
[20]
  Cmax: 1230 ng/mL
[21]
  MRT inf: 20.4 h
[22]
  MRT inf: 12 h
[23]
  AUC(0-inf): 1180 ng·h/mL
[24]
  Tmax: 1.17 h
[25]
  half-life: 20.2 h
[26]
  MRT inf: 29.4 h
Mus musculus
  Activity: Non-Toxic
[27]
  Tmax: 2 h
[28]
  AUC(0-inf): 10800 ng·h/mL
[29]
  MRT inf: 6.61 h
[30]
  AUC(0-inf): 745 ng·h/mL
[31]
  AUC(0-t) at 72 h: 4340 ng·h/mL
[32]
  Tmax: 4.33 h
